This is a sample that favours compounds with a hit; in the whole collection about 1.8% have one here.
NPY-Y2 PAM-ag: potentiators or agonists of human neuropeptide Y receptor Y2; P49146; cells expressing NPY-Y2, potentiator/agonist read-out; activation, % at 3.6 µM; hit rate 0.45% among 220,000; AID 1359; in the data active = activation above about 27%;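 also: cells stimulated with NPY near EC25 plus isoproterenol at EC100; 0% = vehicle plus submaximal agonist and 100% = vehicle plus saturating agonist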
NPY-Y2 antag: blocks the human neuropeptide Y Y2 receptor | P49146 | NPY-Y2 expressing cells, antagonist mode | inhibition, % at 2.7 µM | hit rate 0.99% among 140,000;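 also: 0% = vehicle with agonist challenge and 100% = reference antagonist with challenge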
NPY-Y1 PAM-ag: potentiates or activates human NPY-Y1 receptor. activation, % at 3.6 µM. P25929. hit rate 0.37% among 220,000. NPY-Y1 expressing cells, potentiator/agonist activation; in the data active = activation above about 33%, passing the limit was not always enough;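 also: cells stimulated with NPY at EC10 then isoproterenol at EC100; 0% = low agonist plus stimulus and 100% = saturating agonist plus stimulus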
Target sequence (P25929 whole entry, looked up): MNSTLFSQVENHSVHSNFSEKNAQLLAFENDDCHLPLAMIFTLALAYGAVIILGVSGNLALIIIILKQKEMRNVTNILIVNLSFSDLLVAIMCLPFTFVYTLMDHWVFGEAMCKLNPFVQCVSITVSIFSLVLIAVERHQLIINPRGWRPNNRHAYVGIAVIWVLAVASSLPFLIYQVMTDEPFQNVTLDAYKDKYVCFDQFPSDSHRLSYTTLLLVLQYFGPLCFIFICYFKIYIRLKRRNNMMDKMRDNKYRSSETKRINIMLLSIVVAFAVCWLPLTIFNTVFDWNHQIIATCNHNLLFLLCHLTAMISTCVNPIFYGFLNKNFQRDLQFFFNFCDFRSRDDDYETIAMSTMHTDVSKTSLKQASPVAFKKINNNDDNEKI
NPY-Y1 antag: NPY-Y1 (human) receptor antagonism. P25929. HEK293-CNG Y1 cells, membrane potential fluorescence; NPY at EC95, then isoproterenol. inhibition, % at 3.6 µM. hit rate 1% among 200,000;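 active = inhibition above the campaign mean inhibition of all tested compounds plus 3 SD, cut at about 20% in these data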;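 also: 0% = DMSO wells given NPY plus isoproterenol and 100% = isoproterenol alone without NPY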
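Material: HEK293 cells with Y1 receptor plus CNG channel; times: compound incubation 1 h at room temperature, readout 45 min post-stimulation; signal: fluorescence, membrane potential probe; read-out basis: fluorescence ratio normalized to % inhibition between controls; benchmarks: full-block control isoproterenol-only wells, zero-block control NPY plus isoproterenol wells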
NPY1 antag conf: human NPY-Y1 antagonism, confirmation | shares compounds with NPY-Y1 antag | HEK293-CNG NPY-Y1, membrane potential fluorescence, cAMP; NPY challenge against isoproterenol-raised cAMP | inhibition, % at 3.6 µM | AID 1254 | hit rate 21% among 1,200; in the data active = inhibition above about 20%;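 also: 0% = vehicle with agonist plus stimulus and 100% = stimulus alone without agonist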
NPY2 antag ctr: human NPY-Y2 antagonism in NPY-Y1 counter-screen; shares compounds with NPY-Y1 antag; HEK293 NPY-Y2 CNG membrane potential fluorescence; cells given NPY, then isoproterenol; inhibition, % at 3.6 µM; hit rate 28% among 1,200; AID 1255;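 also: 0% = DMSO with agonist challenge and 100% = reference antagonist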
The depositor's hits bear a star; . = no result given. Rule as the data show it, unless noted: active = inhibition above about 17%; inactive = the rest.

SMILES	NPY-Y2 PAM-ag	NPY-Y2 antag	NPY-Y1 PAM-ag	NPY-Y1 antag	NPY1 antag conf	NPY2 antag ctr
Cc1nn(C(C)C(=O)N/N=C/c2ccc(N(C)C)cc2)c(C)c1[N+](=O)[O-] (configuration not stated)	-7	.	-8	.	.	.
Cc1ccccc1Nc1scc(-c2ccc(Cl)cc2)[n+]1-c1ccccc1C	-4	.	-6	36*	9	11
Cc1ccc(C(=O)NCCc2cccc(Cl)c2)cc1[N+](=O)[O-]	3	3	-11	4	.	.
CN(C)Cc1ccc(F)cc1Sc1ccc(Cl)cc1Cl	-21	11	-68	22*	11	17
O=C(Nc1ccc(C(F)(F)F)cc1Cl)c1ccc(Cn2cc(Br)cn2)o1	-23	8	-52	22*	7	8
CN(C)c1ccnc(SCc2ccccc2Cl)c1C#N	-43	8	-93	28*	16	29*
Cc1ccccc1OCc1nc2ccccc2c(=O)n1NC(=O)c1ccco1	-21	4	-26	20*	8	9
O=C(N/N=C/c1ccc([N+](=O)[O-])o1)c1cc2ccccc2o1	0	.	10	.	.	.
O=C(C(=O)N1CCCC1CO)N1CCCC1CO (configuration not stated)	-16	.	6	4	.	.
OC(CNCc1ccc2c(c1)OCO2)COc1ccc(F)cc1 (configuration not stated)	-28	.	-17	.	.	.
CSc1nnc(C(C)(C)C)c(=O)n1/N=C/c1ccc(Cl)cc1	-3	.	-11	.	.	.
Cc1nc2cc(-c3sccc3-n3cccc3)nn2c(C)c1C	-31	2	-60	22*	17	20*
CSc1ccc(Cl)c(C(=O)NCCOc2ccccc2)c1	7	4	-8	-1	.	.
COc1ccc(C(c2c(C)n(C)n(-c3ccccc3)c2=O)c2c(C)n(C)n(-c3ccccc3)c2=O)cc1O	-7	.	14	56*	-1	0
COc1ccc(CC2(CO)CCN(C/C=C/c3ccccc3OC)CC2)cc1	-15	.	-30	27*	17	23*
COc1ccc(C2C(Oc3ccccc3)C(=O)N2c2cc(C)ccc2C)cc1OC (configuration not stated)	-4	10	4	22*	19	9
Cc1cccc(NC(=O)NNC(=O)c2cc3ccccc3cc2O)c1C	-5	.	-21	24*	15	13
COc1cc(SSc2cc(OC)cc([N+](=O)[O-])c2N)c(N)c([N+](=O)[O-])c1	-1	.	-6	.	.	.
CCN(CC)CCN(Cc1cc2cc(C)cc(C)c2[nH]c1=O)C(=S)NCc1ccco1	-20	11	-81	21*	14	14
CCOC(=O)c1sc(S(C)=O)c2c1CCc1conc1-2 (configuration not stated)	-14	.	1	.	.	.
CN1CCC(Oc2ccccc2Sc2ccc(C(F)(F)F)cc2)CC1	-10	16	-38	30*	8	15
Nc1nc(SCC(=O)NCCc2ccccc2)[nH]c(=O)c1-c1ccccc1	-2	.	5	6	.	.
COc1ccc(NC(=O)CC2C(=O)N(c3ccc(Cl)cc3)C(=S)N2CCc2ccncc2)cc1 (configuration not stated)	13	-2	32	-10	.	.
CC(C)CC(c1nnnn1C(C)(C)C)N1CCN(C2CCCC2)CC1 (configuration not stated)	-15	17	-9	13	.	.
O=C(NC1CCCCC1)C(c1ccc2ncccc2c1)N(Cc1cccs1)C(=O)c1cccs1 (configuration not stated)	3	3	-10	32*	5	6
Cc1ccc(NS(=O)(=O)c2ccc(C(=O)OCC(=O)NCC3CCCO3)cc2)cc1 (configuration not stated)	2	.	6	-5	.	.
Cc1ccc(N2C(=O)c3ccccc3NC2C(C)Cc2ccc3c(c2)OCO3)cc1 (configuration not stated)	-17	17	-51	44*	120*	108*
Cc1ccc(S(=O)(=O)N(C)C)cc1NC(=O)Nc1c(-c2ccccc2)noc1C	-5	.	-2	.	.	.
Fc1cccc(Cc2noc(CN3CCN(C4CCc5ccccc5C4)CC3)n2)c1 (configuration not stated)	-20	.	-15	24*	17	13
NC(=O)c1ncc(C(F)(F)F)cc1Oc1cccnc1	1	.	-2	-3	.	.

High-throughput results deposited in PubChem by The Scripps Research Institute Molecular Screening Center.
